Compound activity deposited in PubChem BioAssay by The Scripps Research Institute Molecular Screening Center.
M5 PAM = positive allosteric modulators of human muscarinic M5 receptor; CHO-K1 hM5, Fluo-8 calcium, ACh EC20 PAM; 0% = ACh EC20, 100% = ACh EC100; activation, % at 3 µM; 360,000 tested, 0.3% active; AID 624038;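 active means activation above the run cutoff, the mean activation of all test compounds plus 3 SD, cut at about 18% in these data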
Target sequence (P08912 whole entry, looked up): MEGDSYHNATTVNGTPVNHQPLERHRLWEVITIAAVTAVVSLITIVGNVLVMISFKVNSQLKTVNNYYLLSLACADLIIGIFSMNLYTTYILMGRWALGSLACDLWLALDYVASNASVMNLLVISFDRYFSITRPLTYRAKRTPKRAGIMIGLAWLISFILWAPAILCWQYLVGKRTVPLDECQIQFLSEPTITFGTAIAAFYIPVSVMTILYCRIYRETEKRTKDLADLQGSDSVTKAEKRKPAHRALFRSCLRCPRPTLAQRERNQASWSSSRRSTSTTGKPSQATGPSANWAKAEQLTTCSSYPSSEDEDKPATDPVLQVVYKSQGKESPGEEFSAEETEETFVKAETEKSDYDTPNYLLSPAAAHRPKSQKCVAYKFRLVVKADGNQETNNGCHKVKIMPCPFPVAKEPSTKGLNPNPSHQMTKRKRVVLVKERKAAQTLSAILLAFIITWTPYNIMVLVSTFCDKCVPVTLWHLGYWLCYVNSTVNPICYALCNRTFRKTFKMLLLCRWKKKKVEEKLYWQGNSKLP
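Probe or stimulus: acetylcholine, EC20 level; Assay system: human M5 receptor in CHO-K1 cells; Schedule: compound preincubation 140 s before EC20 acetylcholine addition; Technique: intracellular calcium via Fluo-8 fluorescence; Dosing: single-point, 3 µM nominal; Read-out basis: percent activation from peak-over-basal fluorescence ratio, scaled EC20-to-EC100 acetylcholine; Repeats: one well per compound, no replicates.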
M5 ag = CHRM5 agonism in calcium assay; P08912; CHO-K1 hM5 cells, Fluo-8 calcium fluorescence; 0% DMSO wells, 100% maximal acetylcholine response; activation, % at 3 µM; 360,000 tested, 0.19% active; AID 624037;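 active means activation above the run's mean over test compounds plus 3 SD, cut at about 23% in these data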;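 further: signal is peak over basal fluorescence ratio across the kinetic read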
M5 antag = antagonists of human muscarinic M5 receptor (CHRM5); P08912; CHO-hM5 cells, Fluo-8 calcium fluorescence, ACh EC80; inhibition, % at 3 µM; 360,000 tested, 0.59% active; AID 624040;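 active means inhibition above a per-plate cutoff, the mean of that plate's test compounds plus 3 SD, cut at about 27% in these data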;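 further: 0% = acetylcholine EC80 with DMSO and 100% = DMSO without agonist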
CHRM4 agonist = agonists of human muscarinic M4 receptor (CHRM4). AID 624127. 360,000 tested, 0.14% active. P08173. activation, % at 3 µM. CHO-K1 hM4/Gqi5, Fluo-8 calcium fluorescence; vehicle 0%, full acetylcholine response 100%;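 active means activation above the run mean over all test wells plus 3 SD, cut at about 32% in these data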;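 further: peak over basal fluorescence ratio per well then scaled between controls; 0% = DMSO wells and 100% = acetylcholine at EC100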
CHRM4 PAM = CHRM4 positive allosteric modulation; P08173; AID 624126; 360,000 tested, 0.4% active; activation, % at 3 µM; CHO-K1 hM4/Gqi5, Fluo-8 calcium fluorescence, ACh EC20; 0% = ACh EC20, 100% = maximal ACh;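 active means activation above its plate's cutoff, the mean activation of sample wells plus 3 SD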
M4 antag = blocks acetylcholine activation of human M4 receptor; P08173; CHO-hM4 cells, ACh EC80, Fluo-8 calcium fluorescence; inhibition, % at 3 µM; 360,000 tested, 0.73% active;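 active means inhibition above its plate's cutoff, the mean inhibition of sample wells plus 3 SD, cut at about 27% in these data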;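 further: 0% = acetylcholine EC80 with DMSO and 100% = DMSO without agonist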
Active calls of the source: *. Sampled rows, rich in hits. Any-hit rate of the full collection: about 1.8%.

For CCOc1ccc(NC(=O)CN2C(=O)COc3ccccc32)cc1 the results were M5 PAM -5, M5 ag -3, M5 antag 6, CHRM4 agonist 2, CHRM4 PAM 4 and M4 antag -2.
Screening O=C(Nc1cc(S(=O)(=O)N2CCOCC2)ccc1N1CCCC1)c1cccnc1Cl returned M5 PAM 3, M5 ag 2, M5 antag 0, CHRM4 agonist 0, CHRM4 PAM 11 and M4 antag 28*.
`O=C(c1ccc(Cl)cc1)N1CCC(=O)N(C(CO)Cc2ccccc2)CC1` (stereo unspecified) gave M5 PAM 1, M5 ag 5, M5 antag 6, CHRM4 agonist 1, CHRM4 PAM 12 and M4 antag -4.
For Cc1ccc(S(=O)(=O)N2CCCCC2c2cccnc2)c(C)c1C (stereo unspecified) the results were M5 PAM -4, M5 ag -7, M5 antag 3, CHRM4 agonist 2, CHRM4 PAM -15 and M4 antag -3.
Screening COc1ccc([N+](=O)[O-])c(S(=O)(=O)c2ccc(Cl)cc2)n1 returned M5 PAM 6, M5 ag 12, M5 antag 18, CHRM4 agonist 23, CHRM4 PAM -11 and M4 antag 22.
Screening CCC(C(=O)NC1CCCCCC1)c1ccccc1 (stereo unspecified) returned M5 PAM 11, M5 ag -9, M5 antag -11, CHRM4 agonist 0, CHRM4 PAM -22 and M4 antag -1.
Screening Cc1ccc(Cl)cc1N1CCN(C(=O)C2CCN(S(=O)(=O)c3c(C)nn(C)c3C)CC2)CC1 returned M5 PAM -26, M5 ag 7, M5 antag 30*, CHRM4 agonist 21, CHRM4 PAM -16 and M4 antag 26.
COc1ccc(C(=O)Nc2cccc([N+](=O)[O-])c2)cc1Br was read as M5 PAM 0, M5 ag -2, M5 antag 6, CHRM4 agonist 1, CHRM4 PAM 0 and M4 antag -4.
`O=C(CC1C=CCC1)Nc1ccccc1` (stereo unspecified) gave M5 PAM 20*, M5 ag 3, M5 antag -6, CHRM4 agonist 1, CHRM4 PAM 9 and M4 antag -9.
For COc1cccc(C(=O)NC(=S)Nc2ccc(N3CCCC3)cc2)c1 the results were M5 PAM -2, M5 ag -5, M5 antag 7, CHRM4 agonist 0, CHRM4 PAM -10 and M4 antag -15.
For CCOc1cc(OCC)cc(C(=O)N2CCC[C@H]2C(=O)N2CCC[C@H]2C(=O)NCc2cccc(OC)c2)c1 the results were M5 PAM -5, M5 ag 1, M5 antag 6, CHRM4 agonist 2, CHRM4 PAM -4 and M4 antag 2.
`CCCCN1C(=N)N([C@@H](C)CN2CCC[C@H]2CN2C(N)=NC[C@H]2CC(C)C)C[C@H]1Cc1ccccc1` gave M5 PAM -16, M5 ag -12, M5 antag 33*, CHRM4 agonist -1, CHRM4 PAM -7 and M4 antag 2.
For CN(CCCCCCCCC(=O)/C=N/O)Cc1ccccc1 the results were M5 PAM -10, M5 ag -7, M5 antag 11, CHRM4 agonist 1, CHRM4 PAM -40 and M4 antag 73*.
`COc1ccc(-c2nc(CS(=O)CC(=O)NCCCN3CCOCC3)c(C)o2)cc1OC` (stereo unspecified) gave M5 PAM -2, M5 ag -3, M5 antag 2, CHRM4 agonist 1, CHRM4 PAM -4 and M4 antag 4.
COc1ccccc1CNC(=O)c1c(N)n(CCCN2CCOCC2)c2nc3ccccc3nc12 was read as M5 PAM -12, M5 ag 5, M5 antag 25, CHRM4 agonist 32, CHRM4 PAM -10 and M4 antag 34*.
CCc1nc2ccc(C(=O)N3CCCCC3)cn2c1N(C)CCCc1ccccc1 was read as M5 PAM -16, M5 ag -3, M5 antag 2, CHRM4 agonist 5, CHRM4 PAM -11 and M4 antag 33*.
